System: MS2 coat protein
Assay: apparent Kd, MS2 coat protein; higher = weaker binding; RNA-MaP array; FMN 200 µM where present
Method in brief: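 The titrant was SNAP-549-labelled MS2 coat protein, run from 0.7 or 1.5 nM in doubling steps to 3 µM. It was applied to designs transcribed by stalled E. coli RNA polymerase on Illumina sequencing-chip clusters, without ligand first and then with constant ligand, in 100 mM Tris-HCl pH 7.5, 80 mM KCl, 4 mM MgCl2, BSA, DTT, yeast tRNA and Tween-20. The apparent Kd is the median of filtered per-cluster binding-curve fits, with green signal normalised to red-channel RNA signal and control-cluster median Fmax.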

[1] = designed as: ON switch for flavin mononucleotide, no ligand
[2] = ligand present: flavin mononucleotide, designed as: ON switch for flavin mononucleotide
[3] = designed as: OFF switch for flavin mononucleotide, no ligand
[4] = ligand present: flavin mononucleotide, designed as: OFF switch for flavin mononucleotide

Sequence | apparent Kd [1] [nM] | apparent Kd [2] [nM] | apparent Kd [3] [nM] | apparent Kd [4] [nM]
GUAAAACAAACUAACAUGAGGAUCACCCAUGUGAGGAGGCUCAGAAGGGCGUGGAAAAUUUCCUCGCAGGAUAUGAACCUCAUU | 70.8 | 9.66 | – | –
GUGCCUUGGGAGAAGGUUAUUGGCAAAGCUAUUAAAGGAUAUUCAUACCGGAAACGGACAUGAGGAUCACCCAUGUGGCACAAA | 752 | 208 | – | –
AAAUAAAGGACUGAGGAUAUACCACAUGAAACAUGAGGAUCACCCAUGUAAUAAUACAAAGGGUGGUAGAAGGUAGUCCACAAACA | 34.9 | 16.8 | – | –
AACUAAGUAUUAAUGGUGUCUGACAGAAGGCAAUAGAAUGAGACCGACAUGAGGAUCACCCAUGUUGAGGAUAUGUCUAGCUAC | – | – | 6.33 | 7.27
AAUUUACAUGAGGAUCACCCAUGUGAGGAUAUGAUACUAUGUACUUCGGUACAUAGUAUCAGAAGGCAUGUGGA | – | – | 129 | 37.1
UUUUUGUGAGGAUAUCAGUAGUAGAACAAUAGUACUACUACUGAGAAGGCACAUGAGGAUCACCCAUGUUCUUC | – | – | 29 | 133
UCAAUCACUGGAGGAUAUGUACUAAUUUGCGGUUCCUCGAUAUCUCACAUGAGGAUCACCCAUGUACAGAAGGCUAGUCGGAAA | – | – | 783 | 99.7
AAUUACAUGUAGAAGGUACUUUCAUAAGUGUUGUAAGGAUAUACCAAUUUAUUAGUUUUAAAGAUACAUGAGGAUCACCCAUGU | 8.59 | 8.18 | – | –
CACAUUUUAACAGGAUAUGUAAGGUAGCUUAUUAUUGCAUAUACAAUUAUUACAGAAGGGUUAUACAUGAGGAUCACCCAUGUG | 22.8 | 17.1 | – | –
AAACAGCUAGGAUAUACCCUCCGUGAGACUCCCAAAUCGAAACAUGAGGAUCACCCAUGUAGAAGGAGCUGACG | – | – | 13.4 | 12.2
UUGGAGGUCGUAGGAUAUGUAGGAUAUUCCUACAUGAGGAUCACCCAUGUUGACAUGGAAGAAGGACAGAAGGACGAUGUCCAU | 367 | 6.26 | – | –
GCUGGACGAGGAUAUAUAUGACGUGCUUCGGCACGAAGGUCACAUGAGGAUCACCCAUGUAGAAGGUGUCCAGC | – | – | 30.7 | 106
UUUUUGUCAGGAUAUGAUUAGAUCUACUUCGGUAGAUCUAAUCAGAAGGGACAUGAGGAUCACCCAUGUAGUUU | – | – | 36.5 | 141
AAUAAACUCACAGGAUAUAGCAGAGGUCGCGUAAACUUACAGGCGACUAUGCUAGAAGGGUGACCACAUGAGGAUCACCCAUGU | 836 | 161 | – | –
UGUUAGUAGUGAGGAUAUACAUACACCUUACAUGAGGAUCACCCAUGUUUUAAGAUUGAUAGAUAGUAGAAGGCACAUGAUGAU | 59 | 23 | – | –
UCAUUGUAAGGAUAUAAAAGCUCGCGGAAUUGCACGGGUUGUUAGAAGGUACAUGAGGAUCACCCAUGUUCCUA | – | – | 17.1 | 22.1
UACAGCUUGACAGGAUAUACAUCACUGCGAAAGCAGUGUAUCUUAAUAACAUGAGGAUCACCCAUGUAGAAGGGUCGAGCUGUA | – | – | 19.8 | 35.9
UAUAAAACAUAGGAUAUCGAAAUUAUCAUUUAACGAGAAGGAUGAACAUGAGGAUCACCCAUGUGGUAUCAUGG | – | – | 392 | 518
CUUUUGUGAGGAUAUUAGUAGUAAAUAAAUAAAAUUACUACUGAGAAGGCACAUGAGGAUCACCCAUGUUCUUC | – | – | 19.4 | 93.8
AUUAAACAUGAGGAUCACCCAUGUAAUAUUAUGGGAGGAUAUGCGAAUUUAAUUAAUUAAGCAGAAGGCCUAAUUA | 108 | 19 | – | –

— the EternaBench riboswitch data
